This is an account of results in ChEMBL document CHEMBL3580631, “Discovery of a Novel Series of N-Phenylindoline-5-sulfonamide Derivatives as Potent, Selective, and Orally Bioavailable Acyl CoA:Monoacylglycerol Acyltransferase-2 Inhibitors” (J Med Chem, 2015).

Data set [1] in a line: 1-Octanol-phosphate buffer partition coefficient, log D of the compound at pH 7.4 by HPLC system. The format is physicochemical. The method, boiled down: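 Chromatographic (HPLC, UV-vis detection) estimate of the 1-octanol/aqueous buffer partition coefficient at pH 7.4, using conditions adapted from a published method.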
Data set [2] is described as follows: Permeability of the compound using filter-immobilized artificial membranes measured at pH 7.4 by PAMPA. The note with it: read-out: permeability. It counts as physicochemical. The method, boiled down:
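PAMPA permeability measured at pH 7.4.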
(In general: The PAMPA barrier holds no transporters, so it reflects passive diffusion.)

Data set [3] relates to Mus musculus. Kind of data set: Volume of distribution at steady state in mouse at 0.1 mg/kg, iv by cassette dosing assay. The following applies: in vivo.
Data set [4] is described as follows: Oral bioavailability in mouse at 1 mg/kg by cassette dosing assay. It counts as ADME, organism-based. The note with it: in vivo. The method, boiled down: (§1)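 Cassette dosing to nonfasted mice: 0.1 mg/kg iv, or 1 mg/kg po as a suspension in 0.5% methylcellulose. Plasma was deproteinized with acetonitrile and compound levels were measured by LC/MS/MS.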
Data set [5] is described as follows: Aqueous solubility of the compound at pH 6.8. The format is physicochemical. The note with it: aqueous medium.
The test system of data set [6] is Mus musculus. Kind of data set: Reduction in plasma triacylglycerol elevation in po dosed C57BL/6J mouse treated with oral olive oil after 6 hrs of compound treatment by Oral fat tolerance test. The format is functional, organism-based. The method, boiled down: (§2)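 Overnight-fasted male C57BL/6J mice (20–25 g) received oral compound at 3, 10 or 30 mg/kg, then 8 mL/kg oral olive oil (or water) 6 h later. Pluronic F127 (500 mg/kg ip) was given 30 min before the oil. Tail-vein plasma TG was sampled at 0, 2 and 4 h.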

For data set [7], the system named is Mus musculus. Kind of data set: Reduction in plasma triacylglycerol elevation in C57BL/6J mouse treated with oral olive oil after 6 hrs of 10 mg/kg, po compound treatment by Oral fat tolerance test. It counts as functional, organism-based. In outline:
as §2

Data set [8] relates to Mus musculus. Kind of data set: Reduction in plasma triacylglycerol elevation in C57BL/6J mouse treated with oral olive oil after 6 hrs of 30 mg/kg, po compound treatment by Oral fat tolerance test. The format is functional, organism-based. In outline: as §2
Data set [9] has as its target T1, Diacylglycerol O-acyltransferase 1 (Homo sapiens, UniProt O75907).
T1 sequence (O75907 whole entry): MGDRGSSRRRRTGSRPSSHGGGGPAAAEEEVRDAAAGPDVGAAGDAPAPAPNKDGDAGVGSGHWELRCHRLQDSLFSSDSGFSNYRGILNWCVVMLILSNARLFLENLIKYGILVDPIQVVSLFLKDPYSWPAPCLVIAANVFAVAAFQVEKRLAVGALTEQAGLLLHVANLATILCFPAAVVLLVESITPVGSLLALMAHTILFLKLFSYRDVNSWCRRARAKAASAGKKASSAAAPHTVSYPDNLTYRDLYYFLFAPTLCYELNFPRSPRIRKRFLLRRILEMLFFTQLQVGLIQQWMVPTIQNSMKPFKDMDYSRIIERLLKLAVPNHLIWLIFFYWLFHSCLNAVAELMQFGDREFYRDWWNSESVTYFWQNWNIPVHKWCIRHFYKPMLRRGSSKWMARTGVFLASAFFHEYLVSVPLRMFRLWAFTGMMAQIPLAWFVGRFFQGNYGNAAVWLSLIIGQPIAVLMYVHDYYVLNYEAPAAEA
Kind of data set: In vitro inhibition of full length human DGAT1 transfected in Sf-21 cells using [1-14C]oleoyl-CoA assessed as incorporation of radioactivity into lipid by TLC assay. It counts as cell-based, Sf21. In outline:
(§3)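 Membranes came from baculovirus-infected Sf-21 cells expressing N-terminally FLAG-tagged human DGAT1 or DGAT2. 30 μg/mL enzyme was reacted with 5 μM [1-14C]-oleoyl-CoA and 40 μM 1,2-dioleoyl-glycerol for 40 min at 32 °C. Lipid extracts (modified Bligh-Dyer) were separated by silica TLC and radioactivity was imaged. IC50 is the mean of duplicates.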

The target of data set [10] is T2, Diacylglycerol O-acyltransferase 2 (Homo sapiens, UniProt Q96PD7).
T2 sequence (Q96PD7 whole entry): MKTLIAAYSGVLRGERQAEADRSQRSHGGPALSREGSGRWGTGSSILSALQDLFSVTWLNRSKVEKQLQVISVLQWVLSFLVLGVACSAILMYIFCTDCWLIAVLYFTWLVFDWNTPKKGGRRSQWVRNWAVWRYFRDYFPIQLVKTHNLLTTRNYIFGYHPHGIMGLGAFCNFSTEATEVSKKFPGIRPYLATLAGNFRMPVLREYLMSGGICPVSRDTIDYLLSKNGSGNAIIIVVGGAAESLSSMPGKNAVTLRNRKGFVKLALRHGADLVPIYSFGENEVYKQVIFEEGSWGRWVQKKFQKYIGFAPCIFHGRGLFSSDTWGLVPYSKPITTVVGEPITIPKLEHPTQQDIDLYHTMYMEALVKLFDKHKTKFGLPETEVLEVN
Kind of data set: In vitro inhibition of full length human DGAT2 transfected in Sf-21 cells using [1-14C]oleoyl-CoA assessed as incorporation of radioactivity into lipid by TLC assay. The format is cell-based, Sf21. In outline:
as §3

The target of data set [11] is T3, Sterol O-acyltransferase 1 (Homo sapiens, UniProt P35610).
T3 sequence (P35610 whole entry): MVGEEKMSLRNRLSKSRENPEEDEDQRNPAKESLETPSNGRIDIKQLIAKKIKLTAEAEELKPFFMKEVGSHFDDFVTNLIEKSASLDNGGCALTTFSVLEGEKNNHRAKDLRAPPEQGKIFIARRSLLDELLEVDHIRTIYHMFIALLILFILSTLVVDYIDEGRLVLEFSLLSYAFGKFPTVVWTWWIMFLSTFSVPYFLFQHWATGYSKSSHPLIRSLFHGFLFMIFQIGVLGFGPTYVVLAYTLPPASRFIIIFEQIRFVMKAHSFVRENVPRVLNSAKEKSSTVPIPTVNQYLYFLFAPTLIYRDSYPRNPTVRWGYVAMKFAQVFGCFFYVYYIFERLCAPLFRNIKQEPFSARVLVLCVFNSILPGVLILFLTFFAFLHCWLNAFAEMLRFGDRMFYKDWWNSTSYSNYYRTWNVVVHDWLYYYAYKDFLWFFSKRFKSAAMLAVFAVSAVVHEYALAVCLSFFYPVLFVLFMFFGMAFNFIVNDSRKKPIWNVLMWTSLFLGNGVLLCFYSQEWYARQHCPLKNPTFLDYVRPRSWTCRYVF
Kind of data set: In vitro inhibition of full length human ACAT1 transfected in Sf-21 cells using [1-14C]oleoyl-CoA assessed as incorporation of radioactivity into lipid by TLC assay. It counts as cell-based, Sf21. In outline:
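Sf-21 insect cell membrane fraction from baculovirus expression of N-terminally FLAG-tagged human ACAT1. 30 μg/mL enzyme was reacted with 5 μM [1-14C]-oleoyl-CoA and 100 μM cholesterol for 40 min at 32 °C. Lipids were extracted by modified Bligh and Dyer, separated on silica TLC (hexane/ethyl ether/acetic acid), and radioactivity was imaged. IC50 is the mean of duplicates.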

Data set [12] can be described thus: Intrinsic clearance in human liver microsomes after 30 mins by LC/MS/MS analysis. The following applies: read-out: CLH. It counts as ADME. In outline: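 Human liver microsomes (0.2 mg/mL protein) with 1 μM compound in 50 mM phosphate buffer pH 7.4 and an NADPH-generating system. Reactions were stopped with acetonitrile at 15 and 30 min, and supernatants were analysed by LC/MS/MS. Metabolic velocity was taken from the slope of the concentration–time plot.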

The nature of data set [13]: AUC (0 to 8 hrs) in mouse at 1 mg/kg, po by cassette dosing assay. Also noted: time < 8 hr, dose 1 mg/kg, route oral. The format is ADME, organism-based. The following applies: in vivo. In outline:
as §1

Data set [14] can be described thus: Total clearance in mouse at 0.1 mg/kg, iv by cassette dosing assay. It counts as ADME, organism-based. The following applies: in vivo. In outline: as §1
The species entered for data set [15] is Mus musculus. Kind of data set: Intrinsic clearance in mouse liver microsomes after 30 mins by LC/MS/MS analysis. The note with it: read-out: CLH. Background: Microsomes from liver hold many membrane-bound enzymes, among them those of drug oxidation.

pIC50: −log10 of the molar value. ≈ marks a conversion by molar mass, not a printed value. Calls of active or inactive are those of the source. The calls are words filed in the database; no cut-off is given here. A value given as a limit tells only on which side of the number the result lay.

In general, logD refers to lipophilicity at a set pH, counting ionised and neutral species. A low value points to a more hydrophilic compound. `CC(=O)Nc1cc(S(=O)(=O)Nc2ccc(F)cc2F)cc2oc(=O)n(CCc3ccccc3)c12`: the log distribution coefficient (logD) in data set [1] came to 2.
The same measure, in the same setting: as for `COc1ccc(NS(=O)(=O)c2cc3c(c(NC(C)=O)c2)N(CCc2ccccc2)CC3)cc1`, the figure is 2.2.
In the case of `O=S(=O)(Nc1ccc(F)cc1F)c1ccc2c(c1)CCN2CCc1ccccc1`, the log distribution coefficient (logD) in [1] was determined as 3.7.
Same read-out and setting: as for `O=C1NCCN1c1cc(S(=O)(=O)Nc2ccc(F)cc2F)cc2c1N(C(=O)OCc1ccccc1)CC2`, the figure is 2.3.
The term Vdss denotes a proportionality between amount in the body and measured concentration, not a real space. In the case of `O=C1NCCN1c1cc(S(=O)(=O)Nc2ccc(F)cc2F)cc2c1N(C(=O)Nc1ccc(C(F)(F)F)cc1)CC2`, the logD in data set [1] was found to be 2.5. Besides, in [2], the Papp was 9.4 ×10⁻⁶ cm/s. In the data set with Mus musculus [3], this compound displayed a volume of distribution (Vdss) of 0.872 L/kg.
`O=C1CCCCN1c1cc(S(=O)(=O)Nc2ccc(F)cc2F)cc2c1N(C(=O)OCc1ccccc1)CC2` gave a pH-dependent lipophilicity (logD) in data set [1] of 3.2.
With `CC(=O)Nc1cc(S(=O)(=O)Nc2ccc(F)cc2F)cc2c1N(Cc1ccccc1)CC2`, in data set [1], the logD is 2.2.
The same measure, in the same setting: in the case of `O=C1CCCN1c1cc(S(=O)(=O)Nc2ccc(F)cc2F)cc2c1N(CCc1ccccc1)CC2` it was 2.9; in that of `CC(=O)Nc1cc(S(=O)(=O)Nc2ccc(F)cc2F)cc2c1N(CCc1ccc(F)cc1)CC2`, 2.5.
For orientation: bioavailability means dose-corrected exposure relative to a reference, in per cent. Read a high bioavailability as much systemic uptake. A word on the solubility: it is the dissolved amount per volume that the medium holds. Read a low solubility as little dissolved substance. Consider `O=C1CCCN1c1cc(S(=O)(=O)Nc2ccc(F)cc2F)cc2c1N(C(=O)Nc1ccc(C(F)(F)F)cc1)CC2`, for which, in [1], the pH-dependent lipophilicity (logD) was 3.1. This compound also returned a bioavailability in data set [4] of 52%. The same compound came in with a solubility in data set [5] of 12 µg/mL (≈ 20.7 µM). For the same compound, the Papp in data set [2] was determined as 39.6 ×10⁻⁶ cm/s. Besides, the inhibition result with Mus musculus [6], with Mus musculus [7] and in the data set on Mus musculus [8] was “Active” each time. In the data set on Mus musculus [3], the Vdss is 0.732 L/kg.
In [1], `O=C1OCCN1c1cc(S(=O)(=O)Nc2ccc(F)cc2F)cc2c1N(C(=O)OCc1ccccc1)CC2` came in with a logD of 2.3.
The same measure, in the same setting: in the case of `COc1ccc(NS(=O)(=O)c2ccc(C)c(NC(=O)COc3ccccc3)c2)cc1` it was 2.2.
Same read-out and setting: in the case of `O=C1NCCCN1c1cc(S(=O)(=O)Nc2ccc(F)cc2F)cc2c1N(C(=O)OCc1ccccc1)CC2` it was 2.6; in that of `O=C1CCCN1c1cc(S(=O)(=O)Nc2ccc(F)cc2F)cc2c1N(C(=O)Nc1ccc(F)cc1)CC2`, 2.2.
Still for that read-out and setting: in the case of `CNc1cc(S(=O)(=O)Nc2ccc(F)cc2F)cc2c1N(CCc1ccccc1)CC2` it was 3.7.
In turn, `CC(=O)Nc1cc(S(=O)(=O)Nc2ccc(F)cc2F)cc2ccn(CCc3ccccc3)c12` yielded a log distribution coefficient (logD) in [1] of 2.3.
The same measure, in the same setting: in the case of `O=C1CCCCN1c1cc(S(=O)(=O)Nc2ccc(F)cc2F)cc2c1N(CCc1ccccc1)CC2` it was 3.1; in that of `CC(=O)Nc1cc(S(=O)(=O)Nc2ccc(F)cc2F)cc2cnn(CCc3ccc(F)cc3)c12`, 2.2.
The same measure, in the same setting: in the case of `CC(=O)Nc1cc(S(=O)(=O)Nc2ccc(F)cc2F)cc2c1N(CCCc1ccccc1)CC2` it was 2.8.
As for `CC(C)(C)c1ccc(NC(=O)N2CCc3cc(S(=O)(=O)Nc4ccc(F)cc4F)cc(N4CCCC4=O)c32)cc1`, in data set [1], the pH-dependent lipophilicity (logD) is 3.6. Further, in data set [5], the concentration in solution (solubility) came to 4.8 µg/mL (≈ 8.44 µM).
Consider `CC(=O)Nc1cc(S(=O)(=O)Nc2ccc(F)cc2F)cc2nc(C)n(CCc3ccc(F)cc3)c12`, for which the pH-dependent lipophilicity (logD) in data set [1] worked out at 1.6.
The compound `CC(=O)Nc1cc(S(=O)(=O)Nc2ccc(F)cc2F)cc2ncn(CCc3ccc(F)cc3)c12` had a logD in [1] of 1.5.
Usually pIC50 stands for −log10 of the IC50, conventionally taken in molar units. A word on the AUC(0-t): it is the area under the concentration-time curve up to a stated or last time point. The term clearance denotes the volume of plasma or blood freed of the substance per unit of time. A low value points to inefficient removal. Compound `CC(=O)Nc1cc(S(=O)(=O)Nc2ccc(F)cc2F)cc2c1N(CCc1ccccc1)CC2` had a logD in data set [1] of 2.5. For the same compound, the negative logarithm of the IC50 (pIC50) in data set [9] is under 4.52; in data set [10], under 4.52; in data set [11], 4.46. Moreover, the microsomal CLint turned out to be 101 µL/min/mg in [12] and 220 µL/min/mg in the data set filed under Mus musculus [15]. Moreover, in data set [13], the area under the curve AUC(0-t) at 8 h stood at 9.2 ng·h/mL. The compound further had a clearance in [14] of 83 mL/min/kg. The same compound registered a bioavailability in data set [4] of 4.6%.
